{"data": "Experimental data collected from several papers", "observed": "cell growth or viability", "note": "Lines come from different studies, so protocols differ."}
{"SMILES": "Cc1cccc(/C=C/C(=O)Nc2cc(-c3ccnc(N4CCOCC4)c3)ccn2)c1", "cell line": "A549", "technique": "MTT", "concentration": "5 µM", "measurement": "inhibition", "value": "74.9%"}
{"SMILES": "Cc1c(Cc2ccccc2)c(=O)oc2c(C)c(OCC(=O)NN=Cc3ccccc3)ccc12", "cell line": "PC-3", "technique": "MTT", "concentration": "31.25 µg/mL", "measurement": "viability", "value": "42.1%"}
{"SMILES": "O=C(O)c1ccc2c(c1)nc(Nc1cccc(Cl)c1)c1ccncc12", "cell line": "NCI-H522", "technique": "crystal violet", "time": "48 h", "measurement": "IC50", "value": "3.1 µM"}
{"SMILES": "Cc1cc(NC(=O)C=Cc2ccccc2)cc(-c2ccnc(N3CCC(CO)CC3)c2)c1", "cell line": "A549", "technique": "MTT", "concentration": "5 µM", "measurement": "inhibition", "value": "54.3%"}
{"SMILES": "COc1cc2ncnc(Nc3ccc4c(c3)/C(=C/c3ccccc3)C(=O)N4C)c2cc1OC", "cell line": "A549", "technique": "MTT", "measurement": "IC50", "value": "14.4 µM"}
{"SMILES": "COc1cccc2c1C(=O)c1c(O)c3c(c(O)c1C2=O)C[C@@](O)(C(=O)CO)C[C@@H]3O[C@H]1C[C@H](N)[C@H](O)[C@H](C)O1", "cell line": "A549", "technique": "MTT", "concentration": "50 µg/mL", "time": "48 h", "setting": "serum-free", "measurement": "viability", "value": "20.2%"}
{"SMILES": "Cc1nc(Nc2ccc3c(c2)/C(=C/c2ccccc2C)C(=O)N3C)c2ccccc2n1", "cell line": "A549", "technique": "MTT", "measurement": "IC50", "value": "21.6 µM"}
{"SMILES": "C=CCOc1ccc2c(C)c(CC)c(=O)oc2c1C", "cell line": "PC-3", "technique": "MTT", "concentration": "31.25 µg/mL", "measurement": "viability", "value": "99.7%"}
{"SMILES": "COc1ccc(-c2cc(-c3ccc(Br)cc3)c3c(=O)[nH]c(=O)[nH]c3n2)cc1", "cell line": "PC-3", "technique": "MTT", "time": "48 h", "measurement": "IC50", "value": "15.9 µM"}
{"SMILES": "CCOc1ccc2c(C)c(CC)c(=O)oc2c1C", "cell line": "PC-3", "technique": "MTT", "concentration": "125 µg/mL", "measurement": "viability", "value": "51%"}
{"SMILES": "Cc1ccc(-c2cc(-c3ccc(Cl)cc3)c3c(=O)n(C)c(=O)n(C)c3n2)cc1", "cell line": "PC-3", "technique": "MTT", "time": "48 h", "measurement": "IC50", "value": "11.7 µM"}
{"SMILES": "CCC[C@H]1NC(=O)[C@H](Cc2cc(Cl)ccc2-c2cnn(C)c2)N(C)C(=O)[C@H](CC(C)C)NC(=O)[C@@H](N(C)C(=O)[C@H](CCCCN2CCOCC2)NC(=O)[C@@H](c2cccnc2)C2CCCCC2)CCCCNC1=O", "cell line": "NCI-H1048", "technique": "MTT", "time": "5 days", "measurement": "GI50", "value": "3 µM"}
{"SMILES": "Cc1cccc(/C=C/C(=O)Nc2cccc(-c3ccnc(N4CCC(O)CC4)c3)c2)c1", "cell line": "A549", "technique": "MTT", "concentration": "5 µM", "measurement": "inhibition", "value": "54.8%"}
{"SMILES": "Cc1c(Cc2ccccc2)c(=O)oc2c(C)c(OCC(=O)NN=Cc3ccco3)ccc12", "cell line": "PC-3", "technique": "MTT", "concentration": "500 µg/mL", "measurement": "viability", "value": "8.21%"}
{"SMILES": "O=C(CCc1ccccc1)Nc1cc(-c2ccnc(N3CCC(O)CC3)c2)ccn1", "cell line": "A549", "technique": "MTT", "concentration": "5 µM", "measurement": "inhibition", "value": "65.7%"}
{"SMILES": "COc1cc2ncnc(N(C)c3ccc4c(c3)/C(=C/c3ccccc3)C(=O)N4C)c2cc1OC (mixture of isomers)", "cell line": "A549", "technique": "MTT", "measurement": "IC50", "value": "3.24 µM"}
{"SMILES": "CCNC(=S)NNC(=O)COc1ccc2c(C)c(CC)c(=O)oc2c1C", "cell line": "PC-3", "technique": "MTT", "concentration": "31.25 µg/mL", "measurement": "viability", "value": "99%"}
{"SMILES": "Cc1cc(NC(=O)C=Cc2ccccc2)cc(-c2ccnc(N3CCOCC3)c2)c1", "cell line": "A549", "technique": "MTT", "concentration": "5 µM", "measurement": "inhibition", "value": "17.7%"}
{"SMILES": "COc1ccc(-c2cc(-c3ccc(C)cc3)nc3[nH]c(=O)[nH]c(=O)c23)cc1OC", "cell line": "PC-3", "technique": "MTT", "time": "48 h", "measurement": "IC50", "value": "39.1 µM"}
{"SMILES": "O=C(/C=C/c1ccc(F)cc1)Nc1cc(-c2ccnc(N3CCC(O)CC3)c2)ccn1", "cell line": "A549", "technique": "MTT", "concentration": "5 µM", "measurement": "inhibition", "value": "62.2%"}
{"SMILES": "COc1cccc2c1C(=O)c1c(O)c3c(c(O)c1C2=O)C[C@@](O)(C(=O)CO)C[C@@H]3O[C@H]1C[C@H](N)[C@H](O)[C@H](C)O1", "cell line": "HUVEC", "technique": "MTT", "time": "24 h", "measurement": "IC50", "value": "6.5 µM"}
{"SMILES": "COc1cc2ncnc(Nc3ccc4c(c3)/C(=C/c3ccccc3)C(=O)N4)c2cc1OC", "cell line": "A549", "technique": "MTT", "measurement": "IC50", "value": "17.1 µM"}
{"SMILES": "CCc1c(C)c2ccc(OCC(=O)NNC(=S)Nc3ccccc3)c(C)c2oc1=O", "cell line": "PC-3", "technique": "MTT", "concentration": "125 µg/mL", "measurement": "viability", "value": "4.76%"}
{"SMILES": "O=C(C=Cc1cccc(F)c1)Nc1cc(-c2ccnc(N3CCC(O)CC3)c2)ccn1", "cell line": "A549", "technique": "MTT", "concentration": "5 µM", "measurement": "inhibition", "value": "65%"}
{"SMILES": "CCc1c(C)c2ccc(OCC(=O)NN=Cc3ccc([N+](=O)[O-])cc3)cc2oc1=O", "cell line": "PC-3", "technique": "MTT", "concentration": "500 µg/mL", "measurement": "viability", "value": "5.32%"}
{"SMILES": "C=CC(=O)NC1CCN(c2ncc3ncnc(Nc4ccc(Oc5ccc6c(c5)ncn6C)c(C)c4)c3n2)CC1", "cell line": "A549", "measurement": "EC50", "value": "6.34 µM"}
{"SMILES": "Cc1cccc(/C=C/C(=O)Nc2cc(-c3ccnc(N4CCC(O)CC4)c3)ccn2)c1", "cell line": "A549", "technique": "MTT", "concentration": "5 µM", "measurement": "inhibition", "value": "74.5%"}
{"SMILES": "CC(=NNC(=O)COc1ccc2c(C)c(Cc3ccccc3)c(=O)oc2c1C)c1ccc(Br)cc1", "cell line": "PC-3", "technique": "MTT", "concentration": "500 µg/mL", "measurement": "viability", "value": "2.33%"}
